ChEMBL document CHEMBL1123822, “Lysosomotropic agents. 7. Broad-spectrum antifungal activity of lysosomotropic detergents” (1987)
Converted amounts (≈) assume the structure as drawn.

Columns and labels:
Type in all cases: functional
Saccharomyces cerevisiae [1] = assay: The compound was evaluated for mean zone diameter (inhibition) against yeast at the concentration of 250 ug/mL
In short: (§1)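 Filter-paper disk diffusion (6.2 mm disks) with drug in methanol at the stated level, 25 μL per disk. Disks were air-dried at room temperature, laid on seeded agar, rewet with 25 μL 10% aqueous Me₂SO and incubated overnight. Media were unbuffered, pH ca. 4.5–5.6. The panel was 21 yeasts and 21 filamentous fungi. Zones of 0 mm were excluded from means.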

Candida albicans [2] = assay: The compound was tested for antifungal activity against Candida albicans My1029 using agar dilution assay
In short: (§2)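 Standardized agar dilution in Kimmig agar with 5% glycerol. Lysosomotropic detergents solubilized in 10% Me₂SO. Twofold serial dilutions in sterile distilled water gave final agar concentrations of 128 to 0.06 μg/mL. Stated error ±1 dilution stage.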

Candida parapsilosis [3] = assay: The compound was tested for antifungal activity against Candida parapsilosis MY1009 using agar dilution assay; details: Lodderomyces parapsilosis; in short: as §2
Pichia kudriavzevii = assay: The compound was tested for antifungal activity against Candida krusei MY1020 using agar dilution assay; in short: as §2
Candida albicans [4] = assay: The compound was tested for antifungal activity against Candida albicans MY1055 using agar dilution assay; in short: as §2
Nakaseomyces glabratus [5] = assay: The compound was tested for antifungal activity against Torulopsis glabrata MY1059 using agar dilution assay
In short: (§3)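 Standardized agar dilution on Kimmig agar with 5% glycerol. Detergents solubilized in 10% Me2SO; desoxycholate-stabilized amphotericin B diluted and titrated in sterile distilled water. Twofold dilutions in sterile distilled water gave final agar concentrations of 128 to 0.06 μg/mL. Error limit ±1 dilution stage.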

Candida albicans [6] = assay: The compound was tested for antifungal activity against Candida stellatoidea MY1017 using agar dilution assay; in short: as §3
Kluyveromyces marxianus [7] = assay: The compound was tested for antifungal activity against Candida pseudotropicalis MY1040 using agar dilution assay; in short: as §2
Candida albicans [8] = assay: The compound was tested for antifungal activity against Candida albicans MY1013 using agar dilution assay; in short: as §2
Aspergillus flavus = assay: The compound was tested for antifungal activity against Aspergillus flavus MF0383 using agar dilution assay; in short: as §2
Saccharomyces cerevisiae [9] = assay: The compound was evaluated for mean zone diameter (inhibition) against yeast at the concentration of 125 ug/mL; in short: as §1
Diutina rugosa = assay: The compound was tested for antifungal activity against Candida rugosa MY1022 using agar dilution assay; in short: as §2
Candida tropicalis [10] = assay: The compound was tested for antifungal activity against Candida tropicalis MY1012 using agar dilution assay; in short: as §3
Cryptococcus neoformans [11] = assay: The compound was tested for antifungal activity against Cryptococcus neoformans MY1146 using agar dilution assay; in short: as §3
Penicillium italicum = assay: The compound was tested for antifungal activity against Penicillium italicum MF2819 using agar dilution assay; in short: as §3
Cryptococcus neoformans [12] = assay: The compound was tested for antifungal activity against Cryptococcus neoformans MY1051 using agar dilution assay; in short: as §3
Candida tropicalis [13] = assay: The compound was tested for antifungal activity against Candida tropicalis MY1011 using agar dilution assay; in short: as §3
Saccharomyces cerevisiae [14] = assay: The compound was evaluated for mean zone diameter (inhibition) against yeast at the concentration of 500 ug/mL
In short: (§4)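 Disk diffusion: drug in methanol spotted on 6.2 mm paper disks (25 μL/disk), dried at room temperature, laid on seeded agar, rewet with 25 μL 10% aqueous Me₂SO; zones read after overnight incubation. Unbuffered acidic media (pH ca. 4.5–5.6). Panel of 21 yeasts and 21 filamentous fungi; zones of 0 mm excluded from means.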

Candida albicans [15] = assay: The compound was tested for antifungal activity against Candida albicans MY0992 using agar dilution assay; in short: as §2
Candida parapsilosis [16] = assay: The compound was tested for antifungal activity against Candida parapsilosis MY1010 using agar dilution assay; details: Lodderomyces parapsilosis; in short: as §2
[17] = test system: Meyerozyma guilliermondii; assay: The compound was tested for antifungal activity against Candida guilliermondii MY1019 using agar dilution assay; in short: as §2
Candida albicans [18] = assay: The compound was tested for antifungal activity against Candida albicans MY1058 using agar dilution assay; in short: as §2
Fungi = assay: (§5) The compound was evaluated for mean zone diameter (inhibition) against yeast at the concentration of 1000 ug/mL; in short: as §4
Saccharomyces cerevisiae [19] = assay: The compound was tested for antifungal activity against Saccharomyces cerevisiae MY1027 using agar dilution assay; in short: as §3
Aspergillus fumigatus = assay: The compound was tested for antifungal activity against Aspergillus fumigatus MF4839 using agar dilution assay; in short: as §2
Cercospora beticola = assay: The compound was evaluated for zone inhibition against Cercospora beticola (MF4608) using disk diffusion assay; 8 hazy
In short: (§6)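 Disk diffusion: 25 μL of 250 μg/mL drug in methanol on 6.2 mm paper disks, dried at room temperature, placed on seeded agar and rewet with 25 μL 10% aqueous Me₂SO. Zones were read after overnight incubation, ±1 mm. Media were unbuffered, pH ca. 4.5–5.6: potato dextrose agar for filamentous fungi, Sabouraud dextrose for yeasts, unless YNB (76 mM ammonium sulfate, sole nitrogen source) or YED is named. Zone edges were scored fuzzy, slightly hazy, hazy or very hazy.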

Penicillium [20] = assay: The compound was evaluated for zone inhibition against Penicillium sp (MF5016) using disk diffusion assay; 18 Fuzzy edges
In short: (§7)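 Filter-paper disks (6.2 mm) loaded with 25 μL of a 250 μg/mL methanol solution, dried at room temperature, laid on seeded agar and rewet with 25 μL 10% aqueous Me₂SO. Media were unbuffered, pH ca. 4.5–5.6: potato dextrose agar for filamentous fungi, sabouraud dextrose agar for yeasts, unless noted. Inhibition zone diameter read after overnight incubation, ±1 mm. Zone edges scored fuzzy, slightly hazy, hazy or very hazy.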

Saccharomyces cerevisiae [21] = assay: The compound was evaluated for mean zone diameter (inhibition) against yeast at the concentration of 62.5 ug/mL; in short: as §1
Kluyveromyces marxianus [22] = assay: The compound was evaluated for zone inhibition against Candida pseudotropicalis MY1100 using disk diffusion assay; 19 slightly hazy; in short: as §6
Kluyveromyces marxianus [23] = assay: The compound was evaluated for zone inhibition against Kluyveromyces fragilis MY1113 using disk diffusion assay; 15 slightly hazy; in short: as §7
Ustilago maydis = assay: The compound was evaluated for zone inhibition against Ustilago zeae (MF1996) using disk diffusion assay; 14 slightly hazy; in short: as §7
Trichoderma = assay: The compound was evaluated for zone inhibition against Trichoderma sp (MF4064) using disk diffusion assay; 16 Fuzzy edges; in short: as §7
Saccharomyces cerevisiae [24] = assay: as §5; in short: as §4
Penicillium [25] = assay: The compound was evaluated for zone inhibition against Penicillium sp (MF5014) using disk diffusion assay; 17 slightly hazy; in short: as §7
Ophiostoma ulmi = assay: The compound was evaluated for zone inhibition against Ceratocystis ulmi (MF4042) using disk diffusion assay; 12 slightly hazy; in short: as §6
Phoma = assay: The compound was evaluated for zone inhibition against Phoma sp (MF4332) using disk diffusion assay; 13 slightly hazy; in short: as §7
Nakaseomyces glabratus [26] = assay: The compound was evaluated for zone inhibition against Torulopsis glabrata MY1062 using disk diffusion assay; 7 very hazy; in short: as §7
Saccharomyces cerevisiae [27] = assay: The compound was evaluated for zone inhibition against Saccharomyces cerevisiae YED MY34 using disk diffusion assay; 8 slightly hazy; in short: as §7
Papiliotrema laurentii [28] = assay: The compound was evaluated for zone inhibition against Cryptococcus laurentii MY1073 using disk diffusion assay; in short: as §6
Rhizomucor miehei = assay: The compound was evaluated for zone inhibition against Rhizomucor miehei (MF4784) using disk diffusion assay; 9 hazy; in short: as §7
Fusarium oxysporum = assay: The compound was evaluated for zone inhibition against Fusarium oxysporum (MF4014) using disk diffusion assay; 15 Fuzzy edges; in short: as §7
Trichoderma viride = assay: The compound was evaluated for zone inhibition against Trichoderma lignorum (MF3560) using disk diffusion assay; 13 Fuzzy edges; in short: as §7
Cephalosporium = assay: The compound was evaluated for zone inhibition against Cephalosporium sp (MF4641) using disk diffusion assay; 12 slightly hazy; in short: as §6
Papiliotrema laurentii [29] = assay: The compound was evaluated for zone inhibition against Cryptococcus laurentii MY1077 using disk diffusion assay; 9 hazy; in short: as §7
Naganishia albida = assay: The compound was evaluated for zone inhibition against Cryptococcus albidus MY1070 using disk diffusion assay; 9 very hazy; in short: as §6
Saccharomyces cerevisiae [30] = assay: The compound was evaluated for zone inhibition against Saccharomyces cerevisiae MY410 using disk diffusion assay; in short: as §7
Papiliotrema laurentii [31] = assay: The compound was evaluated for zone inhibition against Cryptococcus laurentii MY1074 using disk diffusion assay; 7 very hazy; in short: as §7
Penicillium [32] = assay: The compound was evaluated for zone inhibition against Penicillium sp (MF5020) using disk diffusion assay; 15 Fuzzy edges; in short: as §7

CC(=O)N1CCN(c2ccc(OCC3COC(Cn4ccnc4)(c4ccc(Cl)cc4Cl)O3)cc2)CC1 (configuration not stated) [KETOCONAZOLE] gave an Inhibition zone (Saccharomyces cerevisiae [1]) of 23.3 mm, an MIC (Candida albicans [2]) of 0.5 µg/mL (≈ 0.941 µM) and an MIC (Candida parapsilosis [3]) of 4 µg/mL (≈ 7.53 µM). For the same compound, the MIC (Pichia kudriavzevii) was 1 µg/mL (≈ 1.88 µM), the MIC (Candida albicans [4]) was 0.5 µg/mL (≈ 0.941 µM) and the MIC (Nakaseomyces glabratus [5]) was 1 µg/mL (≈ 1.88 µM). It also gave an MIC (Candida albicans [6]) of 0.5 µg/mL (≈ 0.941 µM), an MIC (Kluyveromyces marxianus [7]) of 1 µg/mL (≈ 1.88 µM) and an MIC (Candida albicans [8]) of 0.5 µg/mL (≈ 0.941 µM). For the same compound, the MIC (Aspergillus flavus) was 1 µg/mL (≈ 1.88 µM), the Inhibition zone (Saccharomyces cerevisiae [9]) was 20.6 mm and the MIC (Diutina rugosa) was 0.5 µg/mL (≈ 0.941 µM). It also gave an MIC (Candida tropicalis [10]) of over 128 µg/mL, an MIC (Cryptococcus neoformans [11]) of 0.5 µg/mL (≈ 0.941 µM) and an MIC (Penicillium italicum) of 1 µg/mL (≈ 1.88 µM). For the same compound, the MIC (Cryptococcus neoformans [12]) was 0.25 µg/mL (≈ 0.47 µM), the MIC (Candida tropicalis [13]) was 1 µg/mL (≈ 1.88 µM) and the Inhibition zone (Saccharomyces cerevisiae [14]) was 24.8 mm. The MIC (Candida albicans [15]) was 1 µg/mL (≈ 1.88 µM), the MIC (Candida parapsilosis [16]) was 2 µg/mL (≈ 3.76 µM) and the MIC [17] was 0.5 µg/mL (≈ 0.941 µM). The MIC (Candida albicans [18]) was 0.5 µg/mL (≈ 0.941 µM), the Inhibition zone (Fungi) was 27.2 mm and the MIC (Saccharomyces cerevisiae [19]) was 0.5 µg/mL (≈ 0.941 µM). The MIC (Aspergillus fumigatus) was 1 µg/mL (≈ 1.88 µM).
For CCCCCCCCCCCCN1CCOCC1, the Inhibition zone (Saccharomyces cerevisiae [1]) was 11.4 mm, the MIC (Candida albicans [2]) was 32 µg/mL (≈ 125 µM) and the Inhibition zone (Cercospora beticola) was 8 mm. The MIC (Candida parapsilosis [3]) was 64 µg/mL (≈ 251 µM), the Inhibition zone (Penicillium [20]) was 18 mm and the Inhibition zone (Saccharomyces cerevisiae [21]) was 8.6 mm. For the same compound, the Inhibition zone (Kluyveromyces marxianus [22]) was 19 mm, the Inhibition zone (Kluyveromyces marxianus [23]) was 15 mm and the MIC (Pichia kudriavzevii) was 32 µg/mL (≈ 125 µM). For the same compound, the Inhibition zone (Ustilago maydis) was 14 mm, the Inhibition zone (Trichoderma) was 16 mm and the Inhibition zone (Saccharomyces cerevisiae [24]) was 19 mm. The Inhibition zone (Penicillium [25]) was 17 mm, the Inhibition zone (Ophiostoma ulmi) was 17 mm and the MIC (Candida albicans [4]) was 32 µg/mL (≈ 125 µM). For the same compound, the MIC (Nakaseomyces glabratus [5]) was 64 µg/mL (≈ 251 µM), the Inhibition zone (Phoma) was 13 mm and the Inhibition zone (Nakaseomyces glabratus [26]) was 7 mm. The Inhibition zone (Saccharomyces cerevisiae [27]) was 8 mm, the MIC (Candida albicans [6]) was 32 µg/mL (≈ 125 µM) and the Inhibition zone (Papiliotrema laurentii [28]) was 0 mm. The MIC (Kluyveromyces marxianus [7]) was 32 µg/mL (≈ 125 µM), the Inhibition zone (Rhizomucor miehei) was 9 mm and the Inhibition zone (Fusarium oxysporum) was 15 mm. It also gave an MIC (Candida albicans [8]) of 32 µg/mL (≈ 125 µM), an MIC (Aspergillus flavus) of 64 µg/mL (≈ 251 µM) and an Inhibition zone (Trichoderma viride) of 13 mm. For the same compound, the Inhibition zone (Saccharomyces cerevisiae [9]) was 10.2 mm, the Inhibition zone (Cephalosporium) was 12 mm and the Inhibition zone (Papiliotrema laurentii [29]) was 9 mm. The MIC (Diutina rugosa) was 32 µg/mL (≈ 125 µM), the MIC (Candida tropicalis [10]) was 16 µg/mL (≈ 62.6 µM) and the MIC (Cryptococcus neoformans [11]) was 32 µg/mL (≈ 125 µM). The Inhibition zone (Naganishia albida) was 9 mm, the MIC (Penicillium italicum) was 32 µg/mL (≈ 125 µM) and the MIC (Cryptococcus neoformans [12]) was 16 µg/mL (≈ 62.6 µM). For the same compound, the Inhibition zone (Saccharomyces cerevisiae [30]) was 0 mm, the MIC (Candida tropicalis [13]) was 32 µg/mL (≈ 125 µM) and the Inhibition zone (Saccharomyces cerevisiae [14]) was 12.8 mm. It also gave an MIC (Candida albicans [15]) of 64 µg/mL (≈ 251 µM), an Inhibition zone (Papiliotrema laurentii [31]) of 7 mm and an MIC (Candida parapsilosis [16]) of 16 µg/mL (≈ 62.6 µM). The Inhibition zone (Penicillium [32]) was 15 mm, the MIC [17] was 32 µg/mL (≈ 125 µM) and the MIC (Candida albicans [18]) was 32 µg/mL (≈ 125 µM). It also gave an MIC (Saccharomyces cerevisiae [19]) of 32 µg/mL (≈ 125 µM) and an MIC (Aspergillus fumigatus) of 64 µg/mL (≈ 251 µM).
